The results in this text go back to ChEMBL document CHEMBL4622964, “Designing Dihydrofolate Reductase Inhibitors as X-ray Radiosensitizers to Reverse Radioresistance of Cervical Cancer” (ACS Med Chem Lett, 2020).

What is called IC50 is the concentration that inhibits the measured activity by half.

Structures are written as SMILES. Activity calls are given as the source filed them. The calls are words filed in the database; no cut-off is given here.

A short description of series [1]: Ratio of IC50 for cytotoxicity against human Ect1 cells assessed as reduction in cell viability by MTT assay to cytotoxicity against human Ect1 cells assessed as reduction in cell viability in presence of 4 Gy irradiation by MTT assay. It counts as cell-based. Particulars: read-out: Ratio IC50. The procedure, abridged: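 MTT viability assay on Ect1/E6E7 normal ectocervical cells and HeLa cells, with 0 or 4 Gy X-rays. SER = IC50(0 Gy)/IC50(4 Gy) in the same line; safe index SI4 = IC50 Ect1/E6E7 + 4 Gy divided by IC50 HeLa + 4 Gy.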
On the technique in general: Formazan colour is commonly taken as a measure of viable cells.

Series [2] can be described thus: Toxicity in BALB/c mouse xenografted with human HeLa cells assessed as liver damage by measuring effect on AST level at 4 mg/kg, iv administered every 3 days for 21 days in presence of 4 Gy X-ray irradiation. Particulars: in vivo. It counts as organism-based. The method in brief: (§1)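 HeLa xenograft nude mice dosed at 4 mg/kg iv every 3 days over 21 days, alone or with X-rays; blood collected 24 h after last injection for serum biochemistry: ALT, AST (liver), BUN and uric acid (kidney).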
A general note: In xenograft studies the graft and the host belong to different species.

The nature of series [3]: Cytotoxicity against human Ect1 cells assessed as reduction in cell viability by MTT assay. It counts as cell-based. The method in brief: (§2)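 MTT viability assay in Ect1/E6E7 normal ectocervical epithelial cells, with the test agent alone (0 Gy) or combined with 4 Gy X-rays. IC50 values are in μM.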
Series [4] is described as follows: Toxicity in BALB/c mouse xenografted with human HeLa cells assessed as kidney damage at 4 mg/kg, iv administered for every 3 days for 21 days and measured after 24 hrs post last dose in presence of 4 Gy X-ray irradiation by H and E staining based light microscopic analysis. It counts as organism-based. The following applies: in vivo. The method in brief:
(§3)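 HeLa-tumor-bearing nude mice dosed at 4 mg/kg iv every 3 days for 21 days, alone or with X-rays; euthanized 24 h after last injection; heart, liver, lungs, kidneys and spleen sectioned and stained with H&E.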

Series [5] can be described thus: Safety index, ratio of IC50 for cytotoxicity against human Ect1 cells assessed as reduction in cell viability to IC50 for antiproliferative activity against human HeLa cells assessed as reduction in cell viability incubated for 12 hrs by MTT assay. It counts as toxicity, cell-based. The following applies: Ect1 cells versus HeLa cells, read-out: Ratio IC50. The method in brief: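 Safe index SI0 from MTT assay without irradiation: IC50 in Ect1/E6E7 normal ectocervical cells divided by IC50 in HeLa cells.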

Series [6] concerns HeLa. The experiment in a line: Induction of apoptosis in human HeLa cells assessed as caspase-9 activation at 1 uM using Ac-LEHD-AMC as substrate after 12 hrs by fluorescence based assay. It counts as functional, cell-based. The procedure, abridged: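 HeLa cells exposed to 1 μM compound with or without 4 Gy X-rays for 12 h; caspase 8, 9 and 3 activities measured; mean ± SD of three independent experiments.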

Series [7] relates to HeLa. Put plainly: Induction of cell cycle arrest in human HeLa cells assessed as accumulation at G1 phase at 1 uM after 48 hrs by propidium iodide staining based flow cytometric analysis (reference value: 40.7%). It counts as functional.
A short description of series [8]: Drug uptake in human HeLa cells at 4 uM after 4 hrs by fluorescence based assay. It counts as ADME, cell-based.
The subject of series [9] is HeLa. Put plainly: Induction of reactive oxygen species generation in human HeLa cells incubated with DHE for 30 mins and measured up to 30 mins by fluorescence microscopic analysis. It counts as functional, cell-based. The method in brief:
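HeLa cells pretreated with compound, with or without 4 Gy X-rays, then incubated with dihydroethidium for 30 min; red superoxide-derived fluorescence imaged by fluorescence microscopy, with observation continued over a further 30 min.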

Series [10] in a line: Toxicity in BALB/c mouse xenografted with human HeLa cells assessed as kidney damage at 4 mg/kg, iv administered for every 3 days for 21 days and measured after 24 hrs post last dose by H and E staining based light microscopic analysis. It counts as organism-based. The following applies: in vivo. The method in brief: as §3
A short description of series [11]: Toxicity in BALB/c mouse xenografted with human HeLa cells assessed as body weight loss at 4 mg/kg, iv administered for every 3 days and measured after 21 days in presence of 4 Gy X-ray irradiation. It counts as organism-based. The following applies: in vivo, 504 h. The procedure, abridged:
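HeLa-tumor-bearing nude mice given compound at 4 mg/kg by tail-vein injection every 3 days, alone or with X-rays; body weight recorded across 21 days.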

Series [12] deals with HeLa. Put plainly: Induction of mitochondrial dysfunction in human HeLa cells assessed as change in mitochondrial membrane potential at 1 uM incubated for 24 hrs in presence of 4 Gy X-ray irradiation by JC1 staining based flow cytometry (reference value: 4.9%). It counts as functional. The method in brief: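 Mitochondrial membrane potential was assessed by JC-1 flow cytometry in HeLa cells treated at 1 μM without or with 4 Gy X-rays. Green fluorescence gives the proportion of cells with lost ΔΨm.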
For orientation: Flow cytometry measures light scatter and fluorescence of single cells or particles in a stream.

Series [13] can be described thus: Toxicity in BALB/c mouse xenografted with human HeLa cells assessed as spleen damage at 4 mg/kg, iv administered for every 3 days for 21 days and measured after 24 hrs post last dose in presence of 4 Gy X-ray irradiation by H and E staining based light microscopic analysis. It counts as organism-based. Particulars: in vivo. The procedure, abridged: as §3
A short description of series [14]: Toxicity in BALB/c mouse xenografted with human HeLa cells assessed as liver damage by measuring effect on ALT level at 4 mg/kg, iv administered every 3 days for 21 days. It counts as organism-based. Particulars: in vivo. The method in brief: as §1
Series [15] can be described thus: Cytotoxicity against human Ect1 cells assessed as reduction in cell viability in presence of 4 Gy irradiation by MTT assay. It counts as cell-based. The following applies: light or radiation study. The method in brief:
as §2

For series [16], the system named is HeLa. The experiment in a line: Induction of cell cycle arrest in human HeLa cells assessed as accumulation at G2/M phase at 1 uM after 48 hrs in presence of 4 Gy X-ray radiation by propidium iodide staining based flow cytometric analysis (reference value: 40.4%). It counts as functional.
The nature of series [17]: Toxicity in BALB/c mouse xenografted with human HeLa cells assessed as kidney damage by measuring effect on BUN level at 4 mg/kg, iv administered every 3 days for 21 days in presence of 4 Gy X-ray irradiation. It counts as organism-based. Particulars: in vivo. The procedure, abridged: as §1
The subject of series [18] is HeLa. The experiment in a line: Antitumor activity against human HeLa cells xenografted in BALB/c mouse at 4 mg/kg, iv administered for every 3 days for 21 days. It counts as functional, organism-based. The method in brief:
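Nude mice bearing HeLa tumors; compound by tail-vein injection every 3 days over 21 days at 4 mg/kg, alone or combined with X-rays.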

Series [19] relates to HeLa. Put plainly: Induction of cell cycle arrest in human HeLa cells assessed as accumulation at G1 phase at 1 uM after 48 hrs in presence of 4 Gy X-ray radiation by propidium iodide staining based flow cytometric analysis (reference value: 28.6%). It counts as functional.
Series [20] in a line: Toxicity in BALB/c mouse xenografted with human HeLa cells assessed as heart damage at 4 mg/kg, iv administered for every 3 days for 21 days and measured after 24 hrs post last dose by H and E staining based light microscopic analysis. It counts as organism-based. The following applies: in vivo. The procedure, abridged: as §3
The next series has as its target T1, Dihydrofolate reductase (Homo sapiens, UniProt P00374).
T1 sequence (P00374 whole entry): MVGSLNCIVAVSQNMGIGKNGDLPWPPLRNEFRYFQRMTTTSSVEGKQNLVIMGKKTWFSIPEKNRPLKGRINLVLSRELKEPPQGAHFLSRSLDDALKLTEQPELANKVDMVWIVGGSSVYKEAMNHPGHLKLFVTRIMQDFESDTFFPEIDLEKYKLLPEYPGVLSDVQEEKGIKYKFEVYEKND
Put plainly: Inhibition of recombinant human DHFR using dihydrofolate as substrate in presence of NADPH.

As to `Nc1nc(N)c2nc3c(nc2n1)-c1cccc2cccc-3c12`, the selectivity ratio in [1] came out at 2.2. The Activity result in [2] is listed as “Non-Toxic”; in series [4], “Non-Toxic”; with HeLa [7], 38.7%; in series [10] it was “Non-Toxic”; in [11], “Non-Toxic”; in the series with HeLa [12], 32.3%. Besides, the Activity result in [13] is listed as “Non-Toxic”; in series [14] it was “Non-Toxic”; with HeLa [16], 36.2%; in [17], “Non-Toxic”; in the series with HeLa [19], 47.7%; in series [20], “Non-Toxic”. The values for the concentration for half-maximal inhibition (IC50) (in series [3]; in series [15]; at Dihydrofolate reductase) were 6.9 µM, 3.1 µM and 0.81 µM, respectively. Besides, the selectivity ratio at 12 h in series [5] was found to be 3.3. Moreover, the outcome with HeLa [6], in the series with HeLa [9] and in the series on HeLa [18] was Active. Further, the Drug uptake result in series [8] was “Active”.
